Measurements pooled from the literature.
Lines come from different studies, so protocols differ.
Target: Calcium/calmodulin-dependent protein kinase type II subunit beta (CAMK2B, Homo sapiens, UniProt Q13554)

SMILES | effect on | action | technique | concentration | measurement | result
CCN(CC)c1ccc(C2=NNC(=O)CC2C)cc1[N+](=O)[O-] (stereo not drawn) | enzyme activity | inhibitor |  | 10 µM | remaining activity | 96%
O=C(NCc1ncc(C(F)(F)F)cc1Cl)c1ccc2c(c1)C1(CCS(=O)(=O)CC1)[C@@H](C1CC1)N2S(=O)(=O)c1ccc(F)cc1 | cell-free assay |  | competition with immobilised ligand | 1 µM | remaining binding | 92%
CC/C(=N\NC(=O)NCc1cccc(O)c1)c1ccc(O)c(C)c1O | enzyme activity | inhibitor |  | 0.1 µM | inhibition | -4%
CC(C)c1ccc(NC(=O)c2cccs2)c(-c2nc3ccccc3[nH]c2=O)c1 | enzyme activity | inhibitor |  | 1 µM | activity vs control | 108%
CCN(CC)CCNC(=O)c1c(C)[nH]c(/C=C2\C(=O)Nc3ccc(F)cc32)c1C | enzyme activity | inhibitor |  | 10 µM | inhibition | 91%
Cc1ccc(C(=O)NCc2ccsc2)cc1C#Cc1cn(C(C)C)c2ncnc(N)c12 | enzyme activity | inhibitor |  | 1 µM | activity vs control | 95%
CCN(CC)CCNC(=O)c1c(C)[nH]c(/C=C2\C(=O)Nc3ccc(Cl)cc32)c1C | enzyme activity | inhibitor |  | 0.5 µM | remaining activity | 27.3%
O=C(Nc1cnn(-c2csc(C(=O)NC3COC3)c2)c1)Nc1c(F)cccc1Cl | enzyme activity | inhibitor |  | 5 µM | remaining activity | 99.1%
N#CCCc1ccc2c(c1)-c1[nH]c3ccc([N+](=O)[O-])cc3c1CC(=O)N2 | cell-free assay |  |  | 0.5 µM | remaining signal | 99.3%
Nc1c(C(=O)NCc2ccc(C(=O)NCCCC3CCCCC3)cc2)cnn1-c1ccccc1 | cell-free assay |  | competition with immobilised ligand | 0.1 µM | remaining binding | 100%
Nc1ncnc2occ(-c3ccc(NC(=O)Nc4cc(C(F)(F)F)ccc4F)cc3)c12 | enzyme activity | inhibitor |  | 20 µM | remaining activity | 95%
Cc1cc(-n2nc(Cc3cc(F)cc(C(F)(F)F)c3)nc2C)ccc1C(N)=O | cell-free assay |  | competition with immobilised ligand | 1 µM | remaining binding | 100%
CC(C)(O)[C@H]1CC[C@H](Nc2ccc3ncc(-c4cccc(C(F)(F)F)c4)n3n2)CC1 | enzyme activity | inhibitor |  | 1 µM | remaining activity | 96.9%
CO[C@@H](C)c1c(Nc2ccc([C@H](N(C)C(=O)C3CCS(=O)(=O)CC3)C(F)(F)F)cc2)cnc2cc(Cl)nn12 | cell-free assay |  | competition with immobilised ligand | 1 µM | remaining binding | 94%
CC(C)(C)c1nc2c(s1)c1nc(N)ncc1c1ccc(NS(=O)(=O)c3c(F)cccc3F)c(F)c12 | enzyme activity | inhibitor | radiometric | 1 µM | remaining activity | 83%
Cc1ccc(NC(=O)c2ccc(C)c(C(F)(F)F)c2)cc1C#Cc1nn(C2CCC(O)CC2)c2ncnc(N)c12 (stereo not drawn) | cell-free assay |  |  | 10 µM | remaining signal | 85%
C[C@@H]1CN(c2cc(-c3nn(C)c4ccc(OC5(C)CC5)cc34)ncn2)C[C@H](C)O1 | cell-free assay |  | competition with immobilised ligand | 1 µM | remaining binding | 96%
Cc1ccc(C(=O)Nc2ccc(CN3CCN(C)CC3)c(C(F)(F)F)c2)cc1C#Cc1cnc2cccnn12 | enzyme activity | inhibitor |  | 23.5 nM | remaining activity | 97%
CCCCNc1ncc2c(-c3ccc(F)cc3)nn(C[C@H]3CC[C@H](N)CC3)c2n1 | target engagement in cells | inhibitor | chemoproteomics | 20 mM | inhibition | 29%
CNC(=O)c1cc(Oc2ccc(NC(=O)Nc3ccc(Cl)c(C(F)(F)F)c3)cc2)ccn1 | enzyme activity | inhibitor |  | 10 µM | inhibition | 50%
COc1cc2ncnc(Nc3ccc(Oc4ccccc4)c(C)c3C)c2cc1OC | enzyme activity | inhibitor |  | 1 µM | inhibition | 12%
COc1ccc(COc2ccc(Cc3cnc(N)nc3N)cc2OC)cc1 | cell-free assay |  |  | 0.5 µM | remaining signal | 100%
Cc1ccc(Nc2nccc(N(C)c3ccc4c(C)n(C)nc4c3)n2)cc1S(N)(=O)=O | enzyme activity | inhibitor |  | 0.3 µM | inhibition | 15%
O=C(NC[C@@H]1[C@H]2CN(C(=O)OCc3cc(C(F)(F)F)cc(C(F)(F)F)c3)C[C@@H]12)c1ccc2[nH]nnc2c1 | cell-free assay |  | competition with immobilised ligand | 1 µM | remaining binding | 100%
COc1cc(Nc2c(C#N)cnc3cc(OCCCN4CCN(C)CC4)c(OC)cc23)c(Cl)cc1Cl | cell-free assay |  |  | 0.5 µM | remaining signal | 86.2%
COc1cc(-c2cc(-c3ccc(N4CCNCC4)cc3)cnc2C)cc(OC)c1OC | enzyme activity | inhibitor |  | 1 µM | inhibition | 1%
O=c1c2ccccc2[nH]c(=S)n1CCN1CCC(=C(c2ccc(F)cc2)c2ccc(F)cc2)CC1 | enzyme activity | inhibitor |  | 0.5 µM | remaining activity | 102%
CCC(=O)N[C@@H]1CC[C@H](C(=O)N(C)c2ccc(-c3nc4ccccc4o3)cc2)C1 | cell-free assay |  | competition with immobilised ligand | 1 µM | remaining binding | 100%
Oc1ccc(-c2nc(-c3ccncc3)c(-c3ccc(F)cc3)[nH]2)cc1 | cell-free assay |  |  | 0.5 µM | remaining signal | 96.4%
CCCCN(CCCC)C(=O)CN1C[C@H](c2cc(OC)c3c(c2)OCO3)[C@@H](C(=O)O)[C@@H]1CC(C)(C)CCC | cell-free assay |  | competition with immobilised ligand | 1 µM | remaining binding | 100%
